Tn6 DDE FP = inhibitors of Tn6 peptide binding to human fibrin DD(E); P02675; Fibrin DD(E) TRITC-Tn6 fluorescence polarization displacement; inhibition, % at 8.3 µM; hit rate 0.21% among 370,000;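 active = inhibition above a per-campaign cutoff: mean of compounds within control limits plus 3 SD, cut at about 15% in these data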;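 note: 0% = median of all compound wells on the plate and 100% = blocking peptide control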
PLC-gamma1 inh = blocks human PLC-gamma1 enzyme activity; AID 720700; P19174; hit rate 0.84% among 370,000; inhibition, % at 12.2 µM; purified PLC-gamma1, fluorogenic substrate, fluorescence; in the data active = inhibition above about 9.5%
Tn7 DDE FP = DD(E)-Tn7 binding inhibition, primary FP screen | FP displacement of FITC-Tn7 peptide from fibrin DD(E); 0% = median of compound wells per plate | inhibition, % at 8.3 µM | hit rate 0.13% among 370,000 | AID 720508;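 active = inhibition above the mean of compounds falling within the control limits plus 3 SD of them, cut at about 14% in these data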;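 note: 0% = plate median of compound wells and 100% = 10 µM Aha-Tn7 peptide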
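system = human fibrin DD(E) protein | quantity = DD(E) 2 µM final | medium = Tris/NaCl/CaCl2 buffer, pH 7.8 | also added = labelled Tn7 tracer, 0.1 µM | compound dosing = single point at 8.3 µM | timing = compound with protein 10 min, then 3 h after probe, room temperature | signal = FP measurement | benchmarks = Aha-Tn7 high control | repeats = one replicate per compound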
NRP1-CendR mod = modulators of CendR peptide binding to human neuropilin-1 | hit rate 0.85% among 360,000 | FAM-RPARPAR peptide binding to NRP-1, fluorescence polarization | AID 602438 | inhibition, % at 25 µM;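 active = inhibition or corrected inhibition above about 18%, plus a signal ratio from 0.5 to 1.5, limit read from the data, passing the limit was not always enough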
PLC-beta3 inh = blocks human PLC-beta3 enzyme activity; inhibition, % at 12.2 µM; hit rate 0.18% among 370,000; Purified PLC-beta3, fluorogenic substrate, fluorescence; AID 720704; Q01970; in the data active = inhibition above about 11%;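 note: 0% = median of compound wells on plate and 100% = full blocker control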
KLK7 zymogen act = activators of human kallikrein-7 zymogen | P49862 | purified proKLK7, EDANS-DABCYL substrate fluorescence; 100% is mature enzyme control, 0% vehicle | activation, % at 7 µM | hit rate 0.9% among 370,000 | AID 652039;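 active = activation above the mean of all tested compounds plus 3 SD, computed per campaign excluding outliers beyond control limits, cut at about 13% in these data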
KLK7 act conf = confirmation of human kallikrein-7 zymogen activators; shares compounds with KLK7 zymogen act; purified proKLK7, EDANS-DABCYL substrate fluorescence; scaled: vehicle 0, mature enzyme 100; activation, % at 7 µM; hit rate 68% among 3,200;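 active = activation, as change over the incubation, above the mean of all tested compounds plus 3 SD, cut at about 13% in these data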
EDANS-DABCYL int = optically interferes with EDANS-DABCYL signal, flagging KLK7 hits; AID 686952; EDANS-DABCYL substrate fluorescence interference, no enzyme, 4 h; solvent 0%, active enzyme control 100%; hit rate 80% among 3,200; shares compounds with KLK7 zymogen act; activation, % at 7 µM;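 active = activation above the all-compound mean plus 3 SD, ignoring values outside control-based bounds, cut at about 4.8% in these data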;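 note: value is the 4 h activation minus the activation read at time zero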
Numbers without * were called inactive. Shown are actives, neighbours in structure and some others; about 3% of the full set was active somewhere.

Results for CC(C(=O)N1CCc2ccccc21)N1CCN(S(=O)(=O)c2cccs2)CC1 (stereo unspecified) ?
Tn6 DDE FP: -6; PLC-gamma1 inh: 3; Tn7 DDE FP: -1; NRP1-CendR mod: 7; PLC-beta3 inh: -1; KLK7 zymogen act: 0

Results for Cc1ccccc1CNC(=O)C1CCC(CNS(=O)(=O)c2cccc3cccnc23)CC1 (stereo unspecified) ?
Tn6 DDE FP: -1; PLC-gamma1 inh: 2; Tn7 DDE FP: -13; PLC-beta3 inh: 4; KLK7 zymogen act: -1

How did Cc1nc2nc(N)nc(OCc3ccccc3)c2nc1C do in these assays?
Tn6 DDE FP: 1; PLC-gamma1 inh: inactive; Tn7 DDE FP: 6; NRP1-CendR mod: 6; PLC-beta3 inh: inactive; KLK7 zymogen act: 59*; KLK7 act conf: 75*; EDANS-DABCYL int: 80*

What do the screens show for `C[C@H](O)[C@@H]1C(=O)N2CCc3c([nH]c4c(-c5ccccc5)cccc34)[C@@H]2C[C@@H]1N(C)C(=O)c1ccco1`?
Tn6 DDE FP: 6; PLC-gamma1 inh: -41; Tn7 DDE FP: -5; PLC-beta3 inh: -49; KLK7 zymogen act: 0

What do the screens show for `CC1(C)CC(=O)c2cc(OCC(=O)NCCN3CCCc4ccccc43)ccc2O1`?
Tn6 DDE FP: 8; PLC-gamma1 inh: -379; Tn7 DDE FP: 2; NRP1-CendR mod: 10; PLC-beta3 inh: inactive; KLK7 zymogen act: 18*; KLK7 act conf: 43*; EDANS-DABCYL int: 39*

How did Nc1cccc2[nH]c(=O)c3ccccc3c12 do in these assays?
Tn6 DDE FP: -7; PLC-gamma1 inh: -267; Tn7 DDE FP: -9; NRP1-CendR mod: 0; PLC-beta3 inh: -343; KLK7 zymogen act: 20*; KLK7 act conf: 21*; EDANS-DABCYL int: 21*

What do the screens show for `COc1cccc(C=Nc2ccccc2C(=O)Nc2nccs2)c1OC`?
Tn6 DDE FP: -12; PLC-gamma1 inh: inactive; Tn7 DDE FP: 7; NRP1-CendR mod: 4; PLC-beta3 inh: inactive; KLK7 zymogen act: 25*; KLK7 act conf: -65; EDANS-DABCYL int: -49

What do the screens show for `CCOc1cc(/C=N/Nc2ncnc(Cl)c2N)ccc1O`?
Tn6 DDE FP: -2; PLC-gamma1 inh: -6; Tn7 DDE FP: -3; NRP1-CendR mod: 7; PLC-beta3 inh: -10; KLK7 zymogen act: 1

How did Cc1cc(-c2ccc(C(=O)O)s2)cnc1N do in these assays?
Tn6 DDE FP: -5; PLC-gamma1 inh: inactive; Tn7 DDE FP: -6; NRP1-CendR mod: 7; PLC-beta3 inh: inactive; KLK7 zymogen act: 31*; KLK7 act conf: 61*; EDANS-DABCYL int: 70*

Results for Cc1ccc(-c2nnc(SCC(=O)Nc3ccc(-c4nc5ccc(C)cc5s4)cc3)n2Cc2ccco2)cc1 ?
Tn6 DDE FP: -7; PLC-gamma1 inh: -19; Tn7 DDE FP: 4; PLC-beta3 inh: -21; KLK7 zymogen act: 104*; KLK7 act conf: 94*; EDANS-DABCYL int: 116*

Results for O=C(c1cc2ncc(CCCl)cn2n1)N1CCCCCC1 ?
Tn6 DDE FP: 0; PLC-gamma1 inh: -12; Tn7 DDE FP: 0; NRP1-CendR mod: -2; PLC-beta3 inh: -18; KLK7 zymogen act: 0

Results for COCCNC(=O)COC(=O)c1cc(-c2ccc(OC)cc2)nc2ccccc12 ?
Tn6 DDE FP: -2; PLC-gamma1 inh: inactive; Tn7 DDE FP: -1; NRP1-CendR mod: -7; PLC-beta3 inh: inactive; KLK7 zymogen act: 137*; KLK7 act conf: 108*; EDANS-DABCYL int: 119*

How did Cc1cccn2c(=O)c3cc(C(=O)NCC4CCCO4)c(=N)n(Cc4cccnc4)c3nc12 (stereo unspecified) do in these assays?
Tn6 DDE FP: 4; PLC-gamma1 inh: inactive; Tn7 DDE FP: -1; NRP1-CendR mod: -2; PLC-beta3 inh: inactive; KLK7 zymogen act: 148*; KLK7 act conf: 49*; EDANS-DABCYL int: 60*

Results for COc1cccc(CNc2nc3cc(-c4cccc(Cl)c4)sc3c(=O)n2C)c1 ?
Tn6 DDE FP: -1; PLC-gamma1 inh: -1; Tn7 DDE FP: 3; NRP1-CendR mod: -15; PLC-beta3 inh: 0; KLK7 zymogen act: -1

How did CCN(CC)CCNC(=O)c1cc(-c2ccco2)nc2ccccc12 do in these assays?
Tn6 DDE FP: 6; PLC-gamma1 inh: inactive; Tn7 DDE FP: 0; NRP1-CendR mod: -7; PLC-beta3 inh: inactive; KLK7 zymogen act: 60*; KLK7 act conf: 57*; EDANS-DABCYL int: 73*

How did COc1nc(-c2ccccc2)c2cc(C)ccc2n1 do in these assays?
Tn6 DDE FP: 6; PLC-gamma1 inh: -348; Tn7 DDE FP: 3; NRP1-CendR mod: 2; PLC-beta3 inh: -407; KLK7 zymogen act: 13*; KLK7 act conf: -2; EDANS-DABCYL int: 2

Results for O=C(NCc1ccco1)C(c1ccccc1)N(CC1CCCO1)C(=O)Cn1nnc2ccccc21 (stereo unspecified) ?
Tn6 DDE FP: 0; PLC-gamma1 inh: 3; Tn7 DDE FP: -5; NRP1-CendR mod: 10; PLC-beta3 inh: 1; KLK7 zymogen act: 0

Results for O=c1c2ccccc2oc2cc(NCCCn3ccnc3)ccc12 ?
Tn6 DDE FP: -8; PLC-gamma1 inh: inactive; Tn7 DDE FP: 9; NRP1-CendR mod: -2; PLC-beta3 inh: inactive; KLK7 zymogen act: 63*; KLK7 act conf: 66*; EDANS-DABCYL int: 60*

Results for CSc1cccc(NC(=O)CN(c2ccc(C)cc2C)S(C)(=O)=O)c1 ?
Tn6 DDE FP: -7; PLC-gamma1 inh: 2; Tn7 DDE FP: -6; NRP1-CendR mod: 1; PLC-beta3 inh: -3; KLK7 zymogen act: 1

Results for CC(C)(C)OC(=O)N1CC=C2C(C#N)=C(N)C(C#N)(C#N)[C@H](c3cccnc3)[C@H]2C1 ?
Tn6 DDE FP: -2; PLC-gamma1 inh: -84; Tn7 DDE FP: -1; NRP1-CendR mod: -36; PLC-beta3 inh: -101; KLK7 zymogen act: 19*; KLK7 act conf: 37*; EDANS-DABCYL int: 34*

Bioassay records deposited in PubChem BioAssay by several laboratories.
